The target of experiment [1] is T1, Angiotensin-converting enzyme (Oryctolagus cuniculus, UniProt P12822).
T1 sequence (P12822 whole entry): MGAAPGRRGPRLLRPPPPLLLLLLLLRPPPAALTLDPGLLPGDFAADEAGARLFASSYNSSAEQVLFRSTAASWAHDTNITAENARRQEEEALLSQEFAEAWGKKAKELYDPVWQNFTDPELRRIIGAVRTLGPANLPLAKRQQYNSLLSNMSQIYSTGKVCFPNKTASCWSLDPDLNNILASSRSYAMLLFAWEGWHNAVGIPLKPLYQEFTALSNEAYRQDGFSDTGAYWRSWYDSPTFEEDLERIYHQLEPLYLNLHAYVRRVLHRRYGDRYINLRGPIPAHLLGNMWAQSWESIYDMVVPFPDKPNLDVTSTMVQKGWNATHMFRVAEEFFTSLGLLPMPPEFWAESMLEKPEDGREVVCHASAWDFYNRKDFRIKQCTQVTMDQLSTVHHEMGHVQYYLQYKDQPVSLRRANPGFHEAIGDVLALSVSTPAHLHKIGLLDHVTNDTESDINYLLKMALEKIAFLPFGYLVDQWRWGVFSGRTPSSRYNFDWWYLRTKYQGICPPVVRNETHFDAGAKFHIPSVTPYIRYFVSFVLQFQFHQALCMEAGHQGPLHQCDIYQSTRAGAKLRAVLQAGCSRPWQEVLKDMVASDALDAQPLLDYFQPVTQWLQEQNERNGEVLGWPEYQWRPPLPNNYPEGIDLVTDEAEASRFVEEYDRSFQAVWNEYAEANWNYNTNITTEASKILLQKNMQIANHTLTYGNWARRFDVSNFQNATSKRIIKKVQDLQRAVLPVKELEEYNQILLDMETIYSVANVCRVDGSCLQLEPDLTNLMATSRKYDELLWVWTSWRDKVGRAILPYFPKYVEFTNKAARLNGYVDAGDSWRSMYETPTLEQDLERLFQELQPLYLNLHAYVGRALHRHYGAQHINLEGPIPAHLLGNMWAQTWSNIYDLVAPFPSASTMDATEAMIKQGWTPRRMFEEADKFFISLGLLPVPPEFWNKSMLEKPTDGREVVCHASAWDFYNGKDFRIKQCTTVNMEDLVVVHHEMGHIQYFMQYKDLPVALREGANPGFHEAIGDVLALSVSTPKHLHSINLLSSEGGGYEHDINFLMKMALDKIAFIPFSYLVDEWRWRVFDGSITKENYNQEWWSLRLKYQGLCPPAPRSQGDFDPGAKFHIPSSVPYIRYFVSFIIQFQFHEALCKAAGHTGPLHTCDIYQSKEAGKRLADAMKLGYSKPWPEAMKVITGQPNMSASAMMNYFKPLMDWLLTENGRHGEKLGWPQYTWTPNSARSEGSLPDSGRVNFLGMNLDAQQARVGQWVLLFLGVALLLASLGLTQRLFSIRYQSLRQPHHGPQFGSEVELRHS
Kind of experiment: In vitro inhibition of angiotensin I converting enzyme from rabbit lung. The experiment is classed as tissue-based.

In experiment [2] the test system is Rattus norvegicus. Kind of experiment: Percent inhibitory activity against angiotensin I pressor response 15 min after intravenous administration at dose 0.1 mg/kg. Type of experiment: functional. The conditions noted are these: 0.25 h. In outline:
(§1)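 Normotensive rats received the test compound intravenously. The angiotensin I pressor response was measured 15 min after dosing and reported as percent inhibition.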

Experiment [3] concerns Rattus norvegicus. The experiment in a line: Percent inhibitory activity against angiotensin I pressor response 2 hr after peroral administration at dose 1 mg/kg. Type of experiment: functional. The conditions noted are these: route oral. In outline: (§2)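 Normotensive rats were dosed orally. The angiotensin I pressor response was followed, and the maximum percent inhibition 2 h after administration was reported.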

Experiment [4] has as its system Rattus norvegicus. Kind of experiment: Percent inhibitory activity against angiotensin I pressor response 2 hr after peroral administration at dose 10 mg/kg. Type of experiment: functional. The settings on record: route oral. Summed up: as §2
Experiment [5] has as its system Rattus norvegicus. Kind of experiment: Percent inhibitory activity against angiotensin I pressor response 15 min after intravenous administration at dose 1 mg/kg. The experiment is classed as functional. The settings on record: 0.25 h. In outline: as §1

The values that follow come from ChEMBL document CHEMBL1122837, “Angiotensin converting enzyme inhibitors: N-substituted D-glutamic acid gamma dipeptides” (J Med Chem, 1985).

Usually IC50 stands for the point on the concentration scale where inhibition reaches its midpoint. Read a high IC50 as a need for much substance. In general, inhibition in vivo refers to how much of the control response was suppressed. A high value points to a strong effect.

`O=C(O)[C@@H](CCC(=O)N1c2ccccc2C[C@H]1C(=O)O)N(Cc1ccccc1)C(=O)OCc1ccccc1` returned a half-inhibitory concentration (IC50) in experiment [1] of 10000 nM.
The compound `O=C(NC(CCC(=O)N1c2ccccc2C[C@@H]1C(=O)O)C(=O)O)OCc1ccccc1` (some centres undefined) returned a half-inhibitory concentration (IC50) in experiment [1] of 7 nM. In addition, testing at 0.1 mg/kg in experiment [2] gave an inhibition in vivo of 70%. In addition, at 1 mg/kg the inhibition in vivo in experiment [3] was 0%.
As to `NCCCCC(N)C(=O)N[C@H](CCC(=O)N1c2ccccc2C[C@H]1C(=O)O)C(=O)O` (some centres undefined), 188 nM corresponded to half-maximal inhibition in experiment [1] (IC50).
For `O=C(N[C@H](CCC(=O)N1c2ccccc2C[C@H]1C(=O)OCc1cccnc1)C(=O)O)OCc1ccccc1`, in experiment [1], the midpoint of inhibition, the IC50, lay at 350 nM. Further, in experiment [4], the inhibition in vivo at 10 mg/kg came out at 15%. The compound further yielded an inhibition in vivo at 1 mg/kg in experiment [5] of 70%.
`O=C1OCN(C(=O)OCc2ccccc2)[C@@H]1CCC(=O)N1c2ccccc2C[C@H]1C(=O)O` gave a half-inhibitory concentration (IC50) in experiment [1] of 52 nM.
On the same count and under the same terms, as for `O=C(N[C@H](CCC(=O)N1Cc2ccccc2C[C@H]1C(=O)O)C(=O)O)OCc1ccccc1`, the figure is 14 nM; as for `O=C(N[C@H](CCC(=O)N1c2ccccc2CCC1C(=O)O)C(=O)O)OCc1ccccc1` (some centres undefined), 88 nM.
Still for that read-out and setting: for `N[C@H](CCC(=O)N1c2ccccc2C[C@H]1C(=O)O)C(=O)O` the value was 10000 nM; for `CC(=O)N[C@H](CCC(=O)N1c2ccccc2C[C@H]1C(=O)O)C(=O)O`, 95 nM; for `COc1ccc(N(CC(=O)O)C(=O)CC[C@@H](NC(=O)OCc2ccccc2)C(=O)O)cc1OC`, 21 nM.
In turn, `O=C(CCc1ccccc1)N[C@H](CCC(=O)N1c2ccccc2C[C@H]1C(=O)O)C(=O)O` came in with a concentration for half-maximal inhibition (IC50) in experiment [1] of 40 nM. The inhibition in vivo at 1 mg/kg in experiment [5] was 76%.
On to `O=C(Nc1ccccc1)N[C@H](CCC(=O)N1c2ccccc2C[C@H]1C(=O)O)C(=O)O`, for which the IC50 in experiment [1] was found to be 44 nM.
Still for that read-out and setting: as for `O=C(O)[C@@H](CCC(=O)N1c2ccccc2C[C@H]1C(=O)O)NCc1ccccc1`, the figure is 300 nM.
The compound `O=C(N[C@H](CCC(=O)N1c2ccccc2C[C@H]1C(=O)O)C(=O)O)c1cccnc1` showed an IC50 in experiment [1] of 24 nM. Further, the inhibition in vivo at 0.1 mg/kg in experiment [2] came to 79%. Also, in experiment [3], the inhibition in vivo at 1 mg/kg was 0%.
In the case of `O=C(N[C@H](CCC(=O)N1CCC[C@H]1C(=O)O)C(=O)O)OCc1ccccc1`, the IC50 in experiment [1] is 50 nM.
Take `O=C(N[C@@H](CCC(=O)N1c2ccccc2CC1C(=O)O)C(=O)O)OCc1ccccc1` (some centres undefined): the IC50 in experiment [1] was determined as 500 nM.
In experiment [1], `CN(C)CCCOC(=O)[C@@H]1Cc2ccccc2N1C(=O)CC[C@@H](NC(=O)OCc1ccccc1)C(=O)O` gave an IC50 of 37 nM.
Still for that read-out and setting: as for `O=C(O)CN(C(=O)CC[C@@H](NC(=O)OCc1ccccc1)C(=O)O)C1CCCC1`, the figure is 40 nM; as for `O=C(N[C@H](CCC(=O)N1c2ccccc2C[C@H]1C(=O)O)C(=O)O)c1ccccn1`, 57 nM.
On the same count and under the same terms, as for `O=C(N[C@H](CCC(=O)N1[C@H](C(=O)O)C[C@@H]2CCCC[C@@H]21)C(=O)O)OCc1ccccc1`, the figure is 2.7 nM; as for `O=C(O)[C@@H](CCC(=O)N1c2ccccc2C[C@H]1C(=O)O)NS(=O)(=O)Cc1ccccc1`, 29 nM; as for `O=C(NCCCCC(NC(=O)OCc1ccccc1)C(=O)N[C@H](CCC(=O)N1c2ccccc2C[C@H]1C(=O)O)C(=O)O)OCc1ccccc1` (some centres undefined), 61 nM.
In experiment [1], `CCOC(=O)[C@@H]1Cc2ccccc2N1C(=O)CC[C@@H](NC(=O)OCc1ccccc1)C(=O)O` showed an IC50 of 4700 nM.
As to `O=C(N[C@H](CCC(=O)N1c2ccccc2C[C@H]1C(=O)O)C(=O)O)c1ccccc1`, in experiment [1], 28 nM corresponded to half-maximal inhibition (IC50). The compound also registered an inhibition in vivo at 0.1 mg/kg in experiment [2] of 55%.
In turn, `CCOC(=O)[C@@H](CCC(=O)N1c2ccccc2C[C@H]1C(=O)O)NC(=O)c1cccnc1` returned a 50% inhibitory concentration (IC50) in experiment [1] of 2200 nM. Also, in experiment [4], testing at 10 mg/kg gave an inhibition in vivo of 30%. This compound also showed an inhibition in vivo at 1 mg/kg in experiment [5] of 100%.
On to `CN(C)CCOC(=O)[C@@H]1Cc2ccccc2N1C(=O)CC[C@@H](NC(=O)OCc1ccccc1)C(=O)O`, for which the IC50 in experiment [1] stood at 7 nM.
Same read-out and setting: as for `O=C(N[C@H](CCC(=O)N1C[C@H]2CCCC[C@H]2C[C@H]1C(=O)O)C(=O)O)OCc1ccccc1`, the figure is 17 nM.
The same measure, in the same setting: for `Cc1ccc(S(=O)(=O)N[C@H](CCC(=O)N2c3ccccc3C[C@H]2C(=O)O)C(=O)O)cc1` the value was 20 nM; for `NC(=O)[C@@H]1Cc2ccccc2N1C(=O)CC[C@@H](NC(=O)OCc1ccccc1)C(=O)O`, 160 nM.
